What was measured:
[1] = tested on: SF-539; experiment: Growth inhibition of human SF539 cells assessed as cell growth at 10^-5 M after 48 hrs by sulforhodamine B assay relative to control; format: functional; conditions: SF-539, 48 h, read-out: Activity
In short: (§1)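 NCI-60 single-dose screen at 10^-5 M. Cells grown in RPMI 1640 with 5% FBS and 2 mM L-glutamine, plated at 5,000–40,000 cells/well according to doubling time, and preincubated 24 h at 37°C, 5% CO2. Compound dissolved in DMSO and added. Exposure 48 h. Adherent cells fixed with cold TCA (10% final), suspension cells with 16% final TCA. Read-out is 0.4% SRB staining, dye solubilised in 10 mM Tris, absorbance at 515 nm. Percent growth is calculated against the time-zero plate and untreated control.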

[2] = target: Thymidylate synthase (Homo sapiens, UniProt P04818); experiment: Inhibition of human thymidylate synthase
Thymidylate synthase, sequence (P04818 whole entry): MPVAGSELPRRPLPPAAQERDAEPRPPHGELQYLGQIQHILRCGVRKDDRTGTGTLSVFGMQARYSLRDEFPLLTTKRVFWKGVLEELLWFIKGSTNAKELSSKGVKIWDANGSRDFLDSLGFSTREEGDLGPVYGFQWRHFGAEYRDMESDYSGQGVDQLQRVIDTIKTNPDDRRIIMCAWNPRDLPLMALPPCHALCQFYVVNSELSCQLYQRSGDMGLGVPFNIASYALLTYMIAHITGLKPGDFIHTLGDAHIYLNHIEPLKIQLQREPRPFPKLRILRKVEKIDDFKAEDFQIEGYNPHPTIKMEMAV

[3] = tested on: A549; experiment: Growth inhibition of human A549 cells assessed as cell growth at 10^-5 M after 48 hrs by sulforhodamine B assay relative to control; format: functional; conditions: A549, 48 h, read-out: Activity; in short: as §1
[4] = tested on: NCI-H23; experiment: Growth inhibition of human NCI-H23 cells assessed as cell growth at 10^-5 M after 48 hrs by sulforhodamine B assay relative to control; format: functional; conditions: NCI-H23, 48 h, read-out: Activity; in short: as §1
[5] = tested on: NCI-H322M; experiment: Growth inhibition of human NCI-H322M cells assessed as cell growth at 10^-5 M after 48 hrs by sulforhodamine B assay relative to control; format: functional; conditions: read-out: Activity; in short: as §1
[6] = tested on: MCF7; experiment: Growth inhibition of human MCF7 cells assessed as cell growth at 10^-5 M after 48 hrs by sulforhodamine B assay relative to control; format: functional; conditions: MCF7, 48 h, read-out: Activity; in short: as §1
[7] = Growth inhibition of human NCI-ADR-RES cells assessed as cell growth at 10^-5 M after 48 hrs by sulforhodamine B assay relative to control; format: functional; conditions: read-out: Activity; in short: as §1
[8] = tested on: RXF 393; experiment: Growth inhibition of human RXF393 cells assessed as cell growth at 10^-5 M after 48 hrs by sulforhodamine B assay relative to control; format: functional; conditions: RXF 393, 48 h, read-out: Activity; in short: as §1
[9] = tested on: SR; experiment: Growth inhibition of human SR cells assessed as cell growth at 10^-5 M after 48 hrs by sulforhodamine B assay relative to control; format: functional; conditions: read-out: Activity
In short: (§2)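 NCI-60 single-dose screen, 10^-5 M final. Cells grown in RPMI 1640 with 5% FBS and 2 mM L-glutamine, seeded at 5,000–40,000 cells/well by doubling time. Preincubated 24 h at 37°C, 5% CO2. Compound in DMSO, diluted in medium with gentamicin, then 48 h exposure. Fixed with cold TCA, SRB stained, A515 read. Percent growth vs untreated control, time-zero plate corrected.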

[10] = tested on: 786-0; experiment: Growth inhibition of human 786-0 cells assessed as cell growth at 10^-5 M after 48 hrs by sulforhodamine B assay relative to control; format: functional; conditions: 786-0, 48 h, read-out: Activity; in short: as §1
[11] = tested on: COLO 205; experiment: Growth inhibition of human COLO205 cells assessed as cell growth at 10^-5 M after 48 hrs by sulforhodamine B assay relative to control; format: functional; conditions: COLO 205, 48 h, read-out: Activity; in short: as §1
[12] = tested on: PC-3; experiment: Growth inhibition of human PC3 cells assessed as cell growth at 10^-5 M after 48 hrs by sulforhodamine B assay relative to control; format: functional; conditions: PC-3, 48 h, read-out: Activity; in short: as §1
[13] = tested on: OVCAR-3; experiment: Growth inhibition of human OVCAR3 cells assessed as cell growth at 10^-5 M after 48 hrs by sulforhodamine B assay relative to control; format: functional; conditions: OVCAR-3, 48 h, read-out: Activity; in short: as §1
[14] = tested on: HOP-62; experiment: Growth inhibition of human HOP62 cells assessed as cell growth at 10^-5 M after 48 hrs by sulforhodamine B assay relative to control; format: functional; conditions: HOP-62, 48 h, read-out: Activity; in short: as §1
[15] = tested on: MDA-MB-468; experiment: Growth inhibition of human MDA-MB-468 cells assessed as cell growth at 10^-5 M after 48 hrs by sulforhodamine B assay relative to control; format: functional; conditions: MDA-MB-468, 48 h, read-out: Activity; in short: as §1
[16] = tested on: SK-OV-3; experiment: Growth inhibition of human SKOV3 cells assessed as cell growth at 10^-5 M after 48 hrs by sulforhodamine B assay relative to control; format: functional; conditions: SK-OV-3, 48 h, read-out: Activity; in short: as §1
[17] = tested on: SK-MEL-5; experiment: Growth inhibition of human SK-MEL-5 cells assessed as cell growth at 10^-5 M after 48 hrs by sulforhodamine B assay relative to control; format: functional; conditions: SK-MEL-5, 48 h, read-out: Activity; in short: as §1
[18] = tested on: NCI-H460; experiment: Growth inhibition of human NCI-H460 cells assessed as cell growth at 10^-5 M after 48 hrs by sulforhodamine B assay relative to control; format: functional; conditions: NCI-H460, 48 h, read-out: Activity; in short: as §1
[19] = tested on: MOLT-4; experiment: Growth inhibition of human MOLT4 cells assessed as cell growth at 10^-5 M after 48 hrs by sulforhodamine B assay relative to control; format: functional; conditions: MOLT-4, 48 h, read-out: Activity; in short: as §1
[20] = tested on: SN12C; experiment: Growth inhibition of human SN12C cells assessed as cell growth at 10^-5 M after 48 hrs by sulforhodamine B assay relative to control; format: functional; conditions: read-out: Activity; in short: as §1
[21] = tested on: CCRF-CEM; experiment: Growth inhibition of human CCRF-CEM cells assessed as cell growth at 10^-5 M after 48 hrs by sulforhodamine B assay relative to control; format: functional; conditions: read-out: Activity; in short: as §1
[22] = tested on: ACHN; experiment: Growth inhibition of human ACHN cells assessed as cell growth at 10^-5 M after 48 hrs by sulforhodamine B assay relative to control; format: functional; conditions: read-out: Activity; in short: as §1
[23] = Growth inhibition of human HCC2998 cells assessed as cell growth at 10^-5 M after 48 hrs by sulforhodamine B assay relative to control; format: functional; conditions: HCC 2998, 48 h, read-out: Activity; in short: as §1
[24] = tested on: UO-31; experiment: Growth inhibition of human UO31 cells assessed as cell growth at 10^-5 M after 48 hrs by sulforhodamine B assay relative to control; format: functional; conditions: UO-31, 48 h, read-out: Activity; in short: as §2
[25] = tested on: SNB-75; experiment: Growth inhibition of human SNB75 cells assessed as cell growth at 10^-5 M after 48 hrs by sulforhodamine B assay relative to control; format: functional; conditions: SNB-75, 48 h, read-out: Activity; in short: as §1
[26] = tested on: A498; experiment: Growth inhibition of human A498 cells assessed as cell growth at 10^-5 M after 48 hrs by sulforhodamine B assay relative to control; format: functional; conditions: A498, 48 h, read-out: Activity; in short: as §1
[27] = tested on: Malme-3M; experiment: Growth inhibition of human MALME-3M cells assessed as cell growth at 10^-5 M after 48 hrs by sulforhodamine B assay relative to control; format: functional; conditions: read-out: Activity; in short: as §1
[28] = tested on: IGROV-1; experiment: Growth inhibition of human IGROV1 cells assessed as cell growth at 10^-5 M after 48 hrs by sulforhodamine B assay relative to control; format: functional; conditions: IGROV-1, 48 h, read-out: Activity; in short: as §1
[29] = target: Epidermal growth factor receptor (Homo sapiens, UniProt P00533); experiment: Inhibition of human EGFR
Epidermal growth factor receptor, sequence (P00533 whole entry): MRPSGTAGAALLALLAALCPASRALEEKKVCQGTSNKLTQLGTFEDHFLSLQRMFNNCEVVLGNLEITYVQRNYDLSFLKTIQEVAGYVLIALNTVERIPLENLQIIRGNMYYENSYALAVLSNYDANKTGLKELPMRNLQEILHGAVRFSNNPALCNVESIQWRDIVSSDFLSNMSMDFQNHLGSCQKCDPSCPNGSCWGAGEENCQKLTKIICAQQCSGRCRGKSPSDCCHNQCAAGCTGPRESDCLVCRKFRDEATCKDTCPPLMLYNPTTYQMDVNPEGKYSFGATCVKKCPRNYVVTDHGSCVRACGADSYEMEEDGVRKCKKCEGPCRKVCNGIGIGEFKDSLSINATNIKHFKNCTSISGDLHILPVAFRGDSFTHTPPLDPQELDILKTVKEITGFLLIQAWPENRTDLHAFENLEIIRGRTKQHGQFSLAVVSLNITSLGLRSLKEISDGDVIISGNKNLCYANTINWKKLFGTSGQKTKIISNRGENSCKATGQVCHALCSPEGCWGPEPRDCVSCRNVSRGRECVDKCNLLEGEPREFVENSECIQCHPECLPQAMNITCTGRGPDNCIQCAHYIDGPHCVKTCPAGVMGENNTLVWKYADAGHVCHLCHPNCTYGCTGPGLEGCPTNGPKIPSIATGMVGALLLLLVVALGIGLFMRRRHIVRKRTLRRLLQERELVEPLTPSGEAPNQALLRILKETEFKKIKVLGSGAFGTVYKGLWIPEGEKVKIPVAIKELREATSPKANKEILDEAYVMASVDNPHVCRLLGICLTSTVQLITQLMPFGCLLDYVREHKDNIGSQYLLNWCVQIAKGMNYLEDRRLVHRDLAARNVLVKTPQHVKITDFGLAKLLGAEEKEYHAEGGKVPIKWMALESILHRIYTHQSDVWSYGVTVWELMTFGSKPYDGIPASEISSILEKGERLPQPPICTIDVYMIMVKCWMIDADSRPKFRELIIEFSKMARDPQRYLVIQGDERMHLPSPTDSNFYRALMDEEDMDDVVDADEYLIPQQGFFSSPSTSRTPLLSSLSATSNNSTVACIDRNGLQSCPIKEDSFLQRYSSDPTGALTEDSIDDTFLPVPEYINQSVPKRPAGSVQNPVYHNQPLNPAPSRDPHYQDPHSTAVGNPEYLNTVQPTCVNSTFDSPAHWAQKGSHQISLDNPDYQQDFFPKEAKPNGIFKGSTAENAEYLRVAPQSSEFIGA

Row | Compound | growth at 10 µM [1] [%] | Ki [2] [µM] | growth at 10 µM [3] [%] | growth at 10 µM [4] [%] | growth at 10 µM [5] [%] | growth at 10 µM [6] [%] | growth at 10 µM [7] [%] | growth at 10 µM [8] [%] | growth at 10 µM [9] [%] | growth at 10 µM [10] [%] | growth at 10 µM [11] [%] | growth at 10 µM [12] [%] | growth at 10 µM [13] [%] | growth at 10 µM [14] [%] | growth at 10 µM [15] [%] | growth at 10 µM [16] [%] | growth at 10 µM [17] [%] | growth at 10 µM [18] [%] | growth at 10 µM [19] [%] | growth at 10 µM [20] [%] | further results
1 | CC(=O)N1CCN(C(=O)Cn2c(-c3ccc(Cl)cc3)csc2=N)CC1 | 90.2 | 11.3 | 75.9 | 96.9 | 90.4 | 84.5 | 95.5 | 100 | 74.7 | 94.4 | 97 | 81.6 | 97.7 | 93.4 | 82.9 | 92.4 | 86.4 | 101 | 77 | 88.6 | growth at 10 µM [21]: 92.3%; growth at 10 µM [22]: 90.7%; growth at 10 µM [23]: 98.9%; growth at 10 µM [24]: 89.1%; growth at 10 µM [25]: 74.4%; growth at 10 µM [26]: 67.7%; growth at 10 µM [27]: 133%; growth at 10 µM [28]: 100%; Ki [29]: 8.58 µM
2 | Cc1ccc(-c2csc(=N)n2CC(=O)N2CCOCC2)cc1 | 100 | 4.06 | 94.1 | 97.3 | 111 | 97.8 | 94.4 | 94.5 | 96.2 | 97.9 | 113 | 78.9 | 108 | 112 | 106 | 114 | 98.2 | 108 | 99.7 | 100 | growth at 10 µM [21]: 101%; growth at 10 µM [22]: 97.5%; growth at 10 µM [23]: 98.9%; growth at 10 µM [24]: 95.3%; growth at 10 µM [25]: 90.6%; growth at 10 µM [26]: 95.1%; growth at 10 µM [27]: 131%; growth at 10 µM [28]: 112%; Ki [29]: 22.9 µM
3 | N=c1scc(-c2ccc(Cl)cc2)n1CC(=O)N1CCOCC1 | 95.8 | 3.73 | 84.6 | 95.6 | 104 | 86.8 | 98.3 | 110 | 72.7 | 95.5 | 101 | 79.2 | 108 | 98.5 | 95.5 | 90 | 96.5 | 99.3 | 69.2 | 86.9 | growth at 10 µM [21]: 91.3%; growth at 10 µM [22]: 99.4%; growth at 10 µM [23]: 99.9%; growth at 10 µM [24]: 86.1%; growth at 10 µM [25]: 75.3%; growth at 10 µM [26]: 75.5%; growth at 10 µM [27]: 105%; growth at 10 µM [28]: 90.4%; Ki [29]: 6.64 µM

From ChEMBL document CHEMBL2434944, “Novel acetamidothiazole derivatives: synthesis and in vitro anticancer evaluation” (Eur J Med Chem, 2013)
